NTR1 ag = agonists of human neurotensin receptor NTR1 | P30989 | NTR1-U2OS beta-arrestin-GFP spot imaging, agonist mode | activation, % at 20 µM | 330,000 tested, 0.17% active;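 active = activation at or above 40% of the spot to cytoplasm intensity ratio, with at least 20 cells analyzed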;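 note: 0% = DMSO without peptide and 100% = 100 nM NTR1 peptide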
MC4R barr agon = agonists of human melanocortin 4 receptor (MC4R) beta-arrestin. 360,000 tested, 0.98% active. U2OS MC4R beta-arrestin complementation, luminescence; percent of melanotan II response, DMSO zero. P32245. activation, % at 8.9 µM;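 active = activation above a per-plate cutoff, the mean activation of sample wells on that plate plus 3 SD, cut at about 8% in these data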
Target sequence (P32245 whole entry, looked up): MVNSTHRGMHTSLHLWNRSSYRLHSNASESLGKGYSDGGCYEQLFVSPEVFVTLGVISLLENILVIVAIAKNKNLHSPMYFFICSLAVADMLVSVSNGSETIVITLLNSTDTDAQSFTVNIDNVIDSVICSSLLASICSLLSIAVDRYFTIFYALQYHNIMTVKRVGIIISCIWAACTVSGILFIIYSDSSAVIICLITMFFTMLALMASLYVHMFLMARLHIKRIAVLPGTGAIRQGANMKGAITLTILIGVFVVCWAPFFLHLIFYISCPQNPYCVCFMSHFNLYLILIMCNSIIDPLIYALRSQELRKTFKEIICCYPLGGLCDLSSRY
H9c2 TAG inh = reduces triacylglycerol accumulation in H9c2 cells; Nile Red lipid (TAG) fluorescence; cells loaded with 200 µM oleic acid; inhibition, % at 12.5 µM; 230,000 tested, 0.66% active;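 active = pattern-corrected inhibition of lipid staining of at least 50% with the nuclear-stain viability signal not falling by more than 50%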;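 note: 0% = DMSO wells and 100% = triacsin C control wells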
Tb MetRS inh = Trypanosoma brucei MetRS inhibition. purified T. brucei MetRS, ATP depletion, Kinase-Glo luminescence. inhibition, % at 11.9 µM. 360,000 tested, 0.4% active;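 active = inhibition above a per-plate cutoff of the control wells' mean inhibition plus 3 SD, cut at about 5.5% in these data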;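 note: 0% = DMSO wells median and 100% = median of wells with control inhibitor compound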
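Measured by: Kinase-Glo luciferase luminescence reporting remaining unconsumed ATP. Material: purified T. brucei MetRS enzyme. Doses: 11.9 µM compound single dose, 0.9% DMSO. Medium: HEPES buffer containing pyrophosphatase, BSA, spermine, DTT. Times: 15 min preincubation, 2 h reaction, all 25 °C. Reagent: methionine, ATP and bulk E. coli tRNA.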
MC4R antag cAMP = antagonists of human melanocortin 4 receptor (MC4R); P32245; AID 540295; MC4R-expressing cells, MTII-stimulated cAMP, LANCE TR-FRET; 360,000 tested, 0.48% active; inhibition, % at 6.5 µM;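 active = inhibition above its plate's cutoff, the mean of tested wells on that plate plus 3 SD, cut at about 29% in these data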;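 note: 0% = Melanotan II alone and 100% = Melanotan II plus saturating MCL0020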
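Assay system: human MC4R-expressing U2OS cells; reagent: Melanotan II stimulation of cells; dosing: 6.5 µM single dose; timing: compound 30 min, challenge 1 h, detection 1 h; signal: TR-FRET cAMP assay; replicates: one well per compound, no replicates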
aDG glyco up = increases alpha dystroglycan glycosylation. activation, % at 10 µM. Pro5-aDG cells, alpha-DG glycosylation AlphaScreen (IIH6); 0% Pro5, 100% B10-LARGE cell signal. 360,000 tested, 0.22% active;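 active = activation of at least 8% versus controls, or a plate z-score of at least 8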;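 note: Pro5 are CHO cells carrying HIG-tagged alpha-DG that lacks glycosylation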
cAMP nonselect = counter-screen for MC4R antagonists: nonselective cAMP signaling inhibitors. parental U2OS, forskolin cAMP, LANCE TR-FRET. shares compounds with MC4R antag cAMP. 1,600 tested, 26% active. AID 602193. inhibition, % at 6.5 µM;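 active = mean inhibition over triplicates above the low-control well mean plus 3 SD, set per campaign, cut at about 13% in these data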;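 note: signal is single emission at 671 nm which falls as cellular cAMP rises; 0% = forskolin-stimulated wells and 100% = buffer without forskolin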
MC4R cAMP antag = human MC4R cAMP antagonism confirmation. inhibition, % at 6.5 µM. 1,600 tested, 27% active. shares compounds with MC4R antag cAMP. MC4R-expressing cells, MTII-stimulated cAMP, TR-FRET; in the data active = inhibition above about 29%;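 note: 0% = agonist stimulated wells alone and 100% = agonist stimulated wells plus saturating reference antagonist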
Numbers without * were called inactive; nt = not tested or not shown. This is a sample that favours compounds with a hit; in the whole collection about 2.4% have one here.

SMILES	NTR1 ag	MC4R barr agon	H9c2 TAG inh	Tb MetRS inh	MC4R antag cAMP	aDG glyco up	cAMP nonselect	MC4R cAMP antag
COc1cccc(C(=O)c2cc3cc(Cl)ccc3[nH]2)c1	6	8	nt	1	7	0	nt	nt
O=C(Nc1ccccn1)c1ccc(Br)s1	1	2	nt	-1	31*	0	3	2
O=C(COC(=O)c1cnc(Cl)c(Cl)c1)NCCC1=CCCCC1	8	-2	3	-1	38*	0	28*	36*
O=C(O)c1ccc(/C=C2\COc3ccccc3C2=O)cc1	5	-3	nt	0	36*	0	5	6
NC(=O)c1ccsc1NC(=O)c1ccc(S(=O)(=O)N2CCCC2)cc1	-2	0	5	0	4	0	nt	nt
CCCCC(=O)NC(c1ccc(Cl)cc1Cl)c1ccc2cccnc2c1O (centres undefined)	4	-1	nt	0	-2	0	nt	nt
Cc1ccccc1NC(=S)N(CCN1CCCCC1)Cc1ccco1	0	3	1	0	31*	0	1	-6
CC(=O)C1=CCC(c2ccc(Cl)cc2)N(S(=O)(=O)c2ccccc2)C1 (centres undefined)	nt	nt	nt	-1	nt	0	nt	nt
CCCNC(=O)C1(C)CCCN(Cc2ccc(-c3ccccn3)cc2)C1 (centres undefined)	nt	0	12	0	0	0	nt	nt
CC(C)C[C@H]1CN(CCCC[C@@H]2CNC(=O)C(=O)N2CC2CCCCC2)C(=O)C(=O)N1CCc1ccccc1	nt	nt	nt	-1	nt	0	nt	nt
CC(C)N1C(=O)S/C(=C/c2ccccc2OCc2ccc(C(=O)O)cc2)C1=O	0	-1	1	0	31*	0	-4	-4
COc1cc([N+](=O)[O-])ccc1NC(=S)NC(=O)CC(C)(C)C	4	-3	1	0	30*	0	6	32*
CC(C)(C)c1ccc(C(=O)OC/C(O)=C(\C#N)c2nc3ccccc3s2)cc1	2	1	nt	0	29*	0	2	6
O=C(OCc1ccccc1)N1CCC2CC1c1c(Cl)cccc12 (centres undefined)	nt	3	-4	-1	30*	0	-2	-10
Cc1c(C(=O)OCC(=O)Nc2ccc(S(N)(=O)=O)cc2)oc2c1ccc1ccccc12	0	2	4	-1	35*	0	2	-5
Cc1ccc(C(=O)N2CCCCC2)cc1NC1=C(Cl)C(=O)N(Cc2ccccc2)C1=O	22	-1	-39	0	4	2	nt	nt
COc1ccc(/C=C2\C(=O)N(c3c(Cl)cc(Cl)cc3Cl)N=C2NC(=O)c2cccc([N+](=O)[O-])c2)cc1	nt	-1	nt	0	32*	0	-1	7
Cc1noc(C(=O)Nc2cccc(O)c2)c1Cl	2	1	-2	1	29*	0	4	-3
CCCCCCCCN1C(=O)[C@H](CC(=O)NCc2ccccc2)C[C@@]2(C(=O)OC)CCCCC=C12	nt	nt	nt	-1	nt	0	nt	nt
COC(=O)COc1ccc2cc(-c3ccc(OC)cc3)c(=O)oc2c1	2	0	nt	0	39*	0	26*	42*
COc1cc(C=C2C(=O)C=CC2=O)ccc1O	nt	nt	nt	0	nt	0	nt	nt
